{
  "source": "ChEMBL document CHEMBL1127466",
  "about": "“Synthesis and opioid activity of 7-oxygenated 2,3,4,4a,5,6,7,7a-octahydro-1H-benzofuro[3,2-e]isoquinolin-9-ols” (J Med Chem, 1994)",
  "key": {"[1]": {"system": "Mus musculus", "experiment": "Narcotic antagonism was measured by using Anti-Straub tail (AST) test after subcutaneous administration", "assay_type": "functional", "conditions": "sc", "how_it_was_run": "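Fasted male CFI mice, 18–23 g, given coded doses of test compound, then desonitazene 0.08 mg/kg ip 5 min before the designated test time. Antagonism is scored as complete blockade of the Straub tail response over a 5-min observation period starting at test time.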"}, "[2]": {"target": "Mu-type opioid receptor (Cavia porcellus, UniProt P97266)", "sequence (P97266 whole entry)": "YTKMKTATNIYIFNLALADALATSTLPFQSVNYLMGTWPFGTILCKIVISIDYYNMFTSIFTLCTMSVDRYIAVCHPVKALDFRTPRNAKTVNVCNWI", "experiment": "[…]", "assay_type": "organism-based", "how_it_was_run": "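Brain membranes come from male Hartley guinea pigs, 250–300 g. Values are the mean of three experiments, each done in duplicate.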"}, "[3]": {"target": "Kappa-type opioid receptor (Cavia porcellus, UniProt P41144)", "sequence (P41144 whole entry)": "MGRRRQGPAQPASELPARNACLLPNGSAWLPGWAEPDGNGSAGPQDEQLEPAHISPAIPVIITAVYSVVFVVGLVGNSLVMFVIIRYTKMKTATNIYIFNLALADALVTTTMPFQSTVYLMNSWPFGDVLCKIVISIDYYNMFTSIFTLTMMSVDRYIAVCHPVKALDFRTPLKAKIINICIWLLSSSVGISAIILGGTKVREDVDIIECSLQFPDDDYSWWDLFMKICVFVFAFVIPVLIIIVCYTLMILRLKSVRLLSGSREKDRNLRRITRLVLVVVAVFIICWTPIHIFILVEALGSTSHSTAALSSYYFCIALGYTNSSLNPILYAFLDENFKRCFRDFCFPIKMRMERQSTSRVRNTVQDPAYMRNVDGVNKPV", "experiment": "biochemical", "assay_type": "organism-based"}, "[4]": {"system": "Mus musculus", "experiment": "In vivo analgesic activity was measured by using Antiphenyl quinone Writhing(PQW) test after subcutaneous administration; Inactive", "assay_type": "functional", "conditions": "sc", "how_it_was_run": "(§1)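 Fasted male CFI mice, 18–23 g, given coded doses of test compound, then phenylquinone 1.25 mg/kg ip 5 min before the designated test time. Analgesia is scored as complete blockade of writhing over a 10-min observation period starting at test time.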"}, "[5]": {"experiment": "Ratio between IC50 of the agonist in presence of naloxone and IC50 of the control", "assay_type": "functional", "how_it_was_run": "(§2)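 Ileum strips in the electrically stimulated guinea pig ileum set-up, 37 °C Krebs-Tris. […] IC50 ratio is IC50 with antagonist divided by control IC50 in the same preparation. Ke = [antagonist]/(IC50 ratio – 1).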"}, "[6]": {"organism": "Cavia porcellus", "experiment": "Ke value was measured as concentration of antagonist/ (IC50 ratio - 1)", "assay_type": "functional", "how_it_was_run": "as §2"}, "[7]": {"system": "Mus musculus", "experiment": "In vivo analgesic activity was measured by using Antiphenyl quinone Writhing(PQW) test after subcutaneous administration", "assay_type": "functional", "conditions": "sc", "how_it_was_run": "as §1"}, "[8]": {"organism": "Cavia porcellus", "experiment": "Opioid agonistic activity was measured by using Guinea pig ileum bioassay", "assay_type": "functional", "how_it_was_run": "(§3)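 Longitudinal muscle strips from male Hartley guinea pig ileum (250–400 g) in Krebs-Tris at 37 °C, oxygenated. Stimulated electrically at 0.1 Hz, 0.8 ms, supramaximal voltage, under 1 g resting tension. Contractions recorded isometrically after 90 min equilibration, with cumulative dose–response curves for inhibition. Partial agonist response is taken at 1 μM.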"}, "[9]": {"experiment": "(§4) Opioid antagonistic activity was measured against mu receptor in guinea pig ileal preparation using morphine as agonist", "assay_type": "functional", "how_it_was_run": "(§5)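 Electrically stimulated guinea pig ileum longitudinal muscle strips. After control agonist curves and washout, the test antagonist is applied at 3 nM for 30 min. […] Ke = [antagonist]/(IC50 ratio – 1).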"}, "[10]": {"target": "Kappa-type opioid receptor (Cavia porcellus) (UniProt P41144)", "sequence (P41144 whole entry)": "as above", "experiment": "(§6) Opioid antagonistic activity was measured against kappa receptor in guinea pig ileal preparation using US-50488 as agonist", "assay_type": "functional", "how_it_was_run": "as §5"}, "[11]": {"organism": "Cavia porcellus", "experiment": "Ke value was measured as antagonist/ (IC50 ratio - 1)", "assay_type": "functional", "how_it_was_run": "as §2"}, "[12]": {"experiment": "as §6", "assay_type": "functional", "how_it_was_run": "as §5"}, "[13]": {"target": "Mu-type opioid receptor (Cavia porcellus) (UniProt P97266)", "sequence (P97266 whole entry)": "as the sequence (P97266 whole entry) above", "experiment": "as §4", "assay_type": "functional", "how_it_was_run": "as §5"}, "[14]": {"organism": "Cavia porcellus", "experiment": "Partial agonist potency at 1 uM was measured using Guinea pig ileum preparation", "assay_type": "functional", "how_it_was_run": "as §3"}},
  "data": [
    {"compound": "O=C1CC[C@@H]2CN(CC3CC3)CC[C@@]23c2cccc(O)c2O[C@@H]13", "values": [
      {"measurement": "ED50", "setting": "[1]", "result": 1, "unit": "mg/kg"},
      {"measurement": "Ki", "setting": "[2]", "result": 19, "unit": "nM"},
      {"measurement": "Ki", "setting": "[3]", "result": 62, "unit": "nM"},
      {"measurement": "ED50", "setting": "[4]", "result": "> 5.4", "unit": "mg/kg"}
    ]},
    {"compound": "Oc1cccc2c1O[C@H]1[C@@H](O)CC[C@H]3CN(CC4CC4)CC[C@@]231", "values": [
      {"measurement": "ED50", "setting": "[1]", "result": 0.55, "unit": "mg/kg"},
      {"measurement": "Ki", "setting": "[2]", "result": 1.4, "unit": "nM"},
      {"measurement": "Ratio", "setting": "[5]", "result": 8.1},
      {"measurement": "Ki", "setting": "[3]", "result": 4.9, "unit": "nM"},
      {"measurement": "Ke", "setting": "[6]", "result": 14.1, "unit": "nM"},
      {"measurement": "ED50", "setting": "[7]", "result": 0.37, "unit": "mg/kg"},
      {"measurement": "IC50", "setting": "[8]", "result": 2.8, "unit": "nM"}
    ]},
    {"compound": "COc1cccc2c1O[C@H]1C(=O)CC[C@H]3CN(CC4CC4)CC[C@@]231", "values": [
      {"measurement": "ED50", "setting": "[1]", "result": 0.34, "unit": "mg/kg"},
      {"measurement": "Ki", "setting": "[2]", "result": 76, "unit": "nM"},
      {"measurement": "Ki", "setting": "[3]", "result": 1760, "unit": "nM"},
      {"measurement": "ED50", "setting": "[7]", "result": 0.93, "unit": "mg/kg"}
    ]},
    {"compound": "O=C1CC[C@H]2CN(CC3CC3)CC[C@@]23c2cccc(O)c2O[C@@H]13", "values": [
      {"measurement": "ED50", "setting": "[1]", "result": 0.022, "unit": "mg/kg"},
      {"measurement": "Ki", "setting": "[2]", "result": 0.25, "unit": "nM"},
      {"measurement": "Ki", "setting": "[3]", "result": 1.73, "unit": "nM"},
      {"measurement": "ED50", "setting": "[7]", "result": 0.15, "unit": "mg/kg"}
    ]},
    {"compound": "COc1cccc2c1O[C@H]1[C@@H](O)CC[C@H]3CN(CC4CC4)CC[C@@]231", "values": [
      {"measurement": "ED50", "setting": "[1]", "result": 1.4, "unit": "mg/kg"},
      {"measurement": "Ki", "setting": "[2]", "result": 29, "unit": "nM"},
      {"measurement": "Ki", "setting": "[3]", "result": 140, "unit": "nM"},
      {"measurement": "ED50", "setting": "[7]", "result": 3, "unit": "mg/kg"}
    ]},
    {"compound": "Oc1cccc2c1O[C@H]1[C@H](O)CC[C@@H]3CN(CC4CC4)CC[C@@]231", "values": [
      {"measurement": "ED50", "setting": "[1]", "result": 0.8, "unit": "mg/kg"},
      {"measurement": "Ratio", "setting": "[9]", "result": 6.3},
      {"measurement": "Ke", "setting": "[10]", "result": 2.3, "unit": "nM"},
      {"measurement": "Ki", "setting": "[2]", "result": 3.9, "unit": "nM"},
      {"measurement": "Ratio", "setting": "[5]", "result": 8.5},
      {"measurement": "Ki", "setting": "[3]", "result": 12, "unit": "nM"},
      {"measurement": "Ke", "setting": "[11]", "result": 13.3, "unit": "nM"},
      {"measurement": "Ratio", "setting": "[12]", "result": 2.3},
      {"measurement": "ED50", "setting": "[4]", "result": "> 4", "unit": "mg/kg"},
      {"measurement": "Ke", "setting": "[13]", "result": 0.57, "unit": "nM"},
      {"measurement": "Max response", "setting": "[14]", "result": 78, "unit": "%"}
    ]},
    {"compound": "C=CCN1CC[C@]23c4c5ccc(O)c4O[C@H]2C(=O)CC[C@@]3(O)[C@H]1C5", "note": "[NALOXONE]", "values": [
      {"measurement": "ED50", "setting": "[1]", "result": 0.02, "unit": "mg/kg"},
      {"measurement": "ED50", "setting": "[4]", "result": "> 100", "unit": "mg/kg"}
    ]},
    {"compound": "Oc1cccc2c1O[C@H]1CCC[C@H]3CN(CC4CC4)CC[C@@]231", "values": [
      {"measurement": "ED50", "setting": "[1]", "result": 0.018, "unit": "mg/kg"},
      {"measurement": "Ki", "setting": "[2]", "result": 0.57, "unit": "nM"},
      {"measurement": "Ki", "setting": "[3]", "result": 1.2, "unit": "nM"},
      {"measurement": "ED50", "setting": "[7]", "result": 0.025, "unit": "mg/kg"}
    ]},
    {"compound": "CN1CC[C@]23c4cccc(O)c4O[C@H]2C(=O)CC[C@H]3C1", "values": [
      {"measurement": "ED50", "setting": "[1]", "result": 1.4, "unit": "mg/kg"},
      {"measurement": "Ki", "setting": "[2]", "result": 7.8, "unit": "nM"},
      {"measurement": "Ki", "setting": "[3]", "result": 186, "unit": "nM"},
      {"measurement": "ED50", "setting": "[7]", "result": 0.4, "unit": "mg/kg"}
    ]}
  ]
}
